Screening data (PubChem BioAssay)
Sampled rows, rich in hits. Any-hit rate of the full collection: about 2.6%.
SENP7 inh: inhibitors of human SENP7 protease | Q9BQF6 | recombinant SENP7, Z-RLRGG-aminoluciferin luminescence, 40 min | inhibition, % at 5 µM | 330,000 tested, 1.5% active | AID 434973;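 active means inhibition above about 50% at the single test dose, limit read from the data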
SENP8 block-1: blocks human SENP8 cleavage of Nedd8 substrate | recombinant SENP8, Nedd8 substrate fluorescence | inhibition, % at 20 µM | 360,000 tested, 0.64% active; in the data active means inhibition mostly above about 40%, no sharp cut-off; inactive means mostly below about 27%
Target sequence (Q96LD8 whole entry, looked up): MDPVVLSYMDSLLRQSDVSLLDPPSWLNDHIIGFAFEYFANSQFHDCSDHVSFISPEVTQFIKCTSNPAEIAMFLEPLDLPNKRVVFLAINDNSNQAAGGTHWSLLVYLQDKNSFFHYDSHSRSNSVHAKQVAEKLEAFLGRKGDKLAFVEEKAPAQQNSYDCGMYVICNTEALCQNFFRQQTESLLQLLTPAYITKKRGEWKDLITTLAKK
SENP6 block: SENP6 protease inhibition; inhibition, % at 10 µM; Recombinant SENP6 catalytic domain, aminoluciferin luminescence; AID 2599; 330,000 tested, 1.8% active;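 active means inhibition above about 50% at the single tested dose, limit read from the data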
SENP1 inh: blocks the human SENP1 SUMO protease catalytic domain; recombinant SENP1 catalytic domain, CyPet-SUMO1-YPet FRET cleavage; 360,000 tested, 0.21% active; inhibition, % at 10 µM;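 active means inhibition at least 30% at 10 µM, raw YFP signal under a set limit, fluorescence ratio 0.5 to 1.5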
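Controls: no-enzyme wells low, DMSO-plus-enzyme wells high control. Test system: human recombinant His6-tagged SENP1 catalytic domain enzyme. Reagent: SFCypet-SUMO1-SFYpet FRET protein substrate, 25 nM final. Doses: one dose per compound, 10 µM, 0.5% DMSO. Detection: FRET, CFP and YFP emission. Timing: 50 min reaction at room temperature.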
SENP8 block-2: SENP8 protease inhibition; Q96LD8; purified SENP8, Z-RLRGG-aminoluciferin cleavage, luminescence; inhibition, % at 10 µM; 330,000 tested, 1.2% active; AID 2540; in the data active means inhibition above about 50%
Platelet DG rel: modulates dense granule release in human platelets | human platelet-rich plasma, SFLLRN dense granule ATP release, luminescence | inhibition, %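 (compounds screened at 7.5 µM in platelet-rich plasma)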 | 300,000 tested, 0.22% active | AID 1663;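 active means mean replicate score, as percent of positive control, at or above 50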
SENP8 confirm: confirmation of human SENP8 protease inhibitors | shares compounds with SENP7 inh | Recombinant SENP8, Z-RLRGG-aminoluciferin luminescence, 60 min | inhibition, % at 12.5 µM | 6,200 tested, 40% active | AID 488912;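 active means mean inhibition across replicates above about 50%, limit read from the data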
SENP6 confirm: human SENP6 inhibition, confirmed. shares compounds with SENP7 inh. recombinant SENP6, Z-RLRGG-aminoluciferin luminescence. inhibition, % at 12.5 µM. 6,200 tested, 58% active
SENP7 conf: confirmation of human SENP7 protease inhibitors; AID 488917; shares compounds with SENP7 inh; recombinant SENP7, Z-RLRGG-aminoluciferin luminescence, 40 min; inhibition, % at 12.5 µM; 6,200 tested, 69% active
Casp3 select: selectivity test for SENP inhibitors: human caspase-3 inhibition; purified caspase-3, Z-DEVD-aminoluciferin luminescence, 60 min; inhibition, % at 12.5 µM; shares compounds with SENP7 inh; 6,200 tested, 60% active;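 active means mean inhibition above about 50%, limit read from the data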
Target sequence (P42574 28-227 limits assumed): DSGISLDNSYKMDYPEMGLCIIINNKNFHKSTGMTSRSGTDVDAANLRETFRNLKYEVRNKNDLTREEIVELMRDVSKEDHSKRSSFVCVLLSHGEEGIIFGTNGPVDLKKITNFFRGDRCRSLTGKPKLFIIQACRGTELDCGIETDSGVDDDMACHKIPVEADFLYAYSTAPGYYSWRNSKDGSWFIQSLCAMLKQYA
Luc interf: luminescence interference (SENP counter-screen) | Pre-incubated SENP8/Z-RLRGG-aminoluciferin, luciferase luminescence interference | 6,200 tested, 39% active | inhibition, % at 12.5 µM | shares compounds with SENP7 inh;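 active means mean inhibition above about 50% when retested at one dose, limit read from the data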
Numbers stand for hits.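 How the source made its calls, unless noted: active means mean inhibition above about 50% in the one-dose retest (limit read from the data); inactive means the rest.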

Screening O=C(CN1C(=O)C(=O)N(Cc2ccccc2)C1=O)Nc1cc(Cl)cc(Cl)c1 returned SENP7 inh inactive, SENP8 block-1 inactive, SENP6 block inactive, SENP1 inh inactive, SENP8 block-2 inactive and Platelet DG rel inactive.
Fc1ccccc1-c1nc(-c2ccc(Br)o2)no1 was read as SENP7 inh 89.0, SENP8 block-1 inactive, SENP6 block 84.5, SENP1 inh inactive, SENP8 block-2 84.8, Platelet DG rel inactive, SENP8 confirm inactive, SENP6 confirm 82.9, SENP7 conf 97.4, Casp3 select 68.1 and Luc interf inactive.
Screening CCc1cccc(NC(=S)Nc2cccc3ccccc23)c1 returned SENP7 inh inactive, SENP8 block-1 inactive, SENP6 block 77.6, SENP1 inh inactive, SENP8 block-2 inactive, Platelet DG rel inactive, SENP8 confirm inactive, SENP6 confirm inactive, SENP7 conf inactive, Casp3 select inactive and Luc interf inactive.
Screening O=C(Nc1ccc(-c2noc(CCc3ccccc3)n2)cc1)c1ccco1 returned SENP7 inh 60, SENP8 block-1 inactive, SENP6 block 78, SENP1 inh inactive, SENP8 block-2 55, Platelet DG rel inactive, SENP8 confirm 68, SENP6 confirm 71, SENP7 conf 90, Casp3 select 53 and Luc interf inactive.
`O=C(COc1ccccc1C(=O)NCc1ccncc1)Nc1ccc(Br)cc1` gave SENP7 inh inactive, SENP8 block-1 inactive, SENP6 block inactive, SENP1 inh inactive, SENP8 block-2 inactive and Platelet DG rel inactive.
Screening CC(C)OCCCNC(=O)c1cc2c(s1)CS(=O)(=O)C2 returned SENP7 inh 97.8, SENP8 block-1 inactive, SENP6 block inactive, SENP1 inh inactive, SENP8 block-2 inactive, Platelet DG rel inactive, SENP8 confirm inactive, SENP6 confirm inactive, SENP7 conf inactive, Casp3 select inactive and Luc interf inactive.
CC1(C(=O)Nc2cccc(OC(F)(F)F)c2)Cc2c(-c3ccc4c(c3)OCO4)ccnc2O1 (stereo not drawn) was read as SENP8 block-1 inactive and SENP1 inh inactive.
For COc1ccc(OCC(=O)Nc2cccc(-c3nc4ccccc4[nH]3)c2)cc1 the results were SENP7 inh 76, SENP8 block-1 inactive, SENP6 block 74, SENP1 inh inactive, SENP8 block-2 61, Platelet DG rel inactive, SENP8 confirm 77, SENP6 confirm 76, SENP7 conf 92, Casp3 select 58 and Luc interf 79.
For CC(=O)Nc1ccc2nc(NC(=O)c3cccs3)sc2c1 the results were SENP7 inh 92, SENP8 block-1 inactive, SENP6 block 93, SENP1 inh inactive, SENP8 block-2 83, Platelet DG rel 86, SENP8 confirm 56, SENP6 confirm 87, SENP7 conf 93, Casp3 select 90 and Luc interf inactive.
O=c1oc(-c2ccc(Cl)cc2[N+](=O)[O-])nc2ccccc12 was read as SENP8 block-1 inactive and SENP1 inh inactive.
For CCc1ccc(-n2nc3cc(C)c(N)cc3n2)cc1 the results were SENP7 inh inactive, SENP8 block-1 inactive, SENP6 block 68.7, SENP1 inh inactive, SENP8 block-2 inactive, Platelet DG rel inactive, SENP8 confirm 72.8, SENP6 confirm 75.6, SENP7 conf 96.7, Casp3 select 68.7 and Luc interf inactive.
COC(=O)C(NS(C)(=O)=O)(c1c(C)[nH]c2ccccc12)C(F)(F)F (stereo not drawn) was read as SENP7 inh inactive, SENP8 block-1 inactive, SENP6 block inactive, SENP1 inh inactive, SENP8 block-2 inactive and Platelet DG rel inactive.
